Structures are written as SMILES.

A short description of this data set: Toxicity liver stage against HepG2, at 10uM. It counts as cell-based. To be noted: human, HepG2-A16-CD81EGFP cells; read-out: INHIBITION
Also on record: test concentration 10 uM, cell line HepG2-A16-CD81EGFP. An outline of the steps:
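Uninfected HepG2-A16-CD81EGFP cells, 3 × 10^3 per well, 1536-well, plated on prespotted compound at 10 μM final, parasite-free screening media added to match infected plates; puromycin 10 μM positive, DMSO 0.5% negative; run in parallel with 48 h PbLuc assay at 37 °C, 5% CO2; viability by CellTiter-Glo luminescence, normalized to controls.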
For the compound `CN1C(=O)CO[C@H](c2ccc(NC(=O)Nc3ccccc3)cc2)[C@H]1CO`, the cytotoxicity at 10 µM was -1.63%.

As for `CCC(=O)Nc1ccccc1Sc1nc(Br)nn1C`, the cytotoxicity at 10 µM was determined as 3.28%.

On to `COc1ccccc1CN1CC(O)CN(C(=O)OCC(C)C)CC1=O` (stereo unspecified), for which the cytotoxicity at 10 µM is -6.19%.

In the case of `COc1ccc(S(=O)(=O)NCCC(O)c2ccccc2)c(C)c1` (stereo unspecified), the cytotoxicity at 10 µM turned out to be 0.174%.

With `O=C(NC1CC1)[C@@H]1CCO[C@@H]2CCN(C3CCCC3)C[C@H]21`, the cytotoxicity at 10 µM amounted to 13.3%.

As for `CC(=O)N1CCCC2(CN(Cc3ccccc3C(F)(F)F)CCO2)C1` (stereo unspecified), the cytotoxicity at 10 µM turned out to be 7.28%.

Turning to `CCOCC1CN(C(=O)c2ccco2)Cc2nn(C)cc21` (stereo unspecified), the cytotoxicity at 10 µM is 3.86%.

As to `COc1ccc(-c2c(C)nn3c(=N)c(C#N)n[nH]c23)cc1`, the cytotoxicity at 10 µM was -8.26%.

On to `O=C1CSC(c2cccs2)c2cnn(C3CCCC3)c2N1` (stereo unspecified), for which the cytotoxicity at 10 µM was found to be 5.99%.

As to `CS(=O)(=O)N1CC[C@]2(C[C@@H](OCC3CCC3)CO2)C1`, the cytotoxicity at 10 µM was -6.66%.

As for `Cn1cc(-c2ncnc3c2CCN(C(=O)N2CCOCC2)CC3)cn1`, the cytotoxicity at 10 µM was -11.3%.

In the case of `CC(C)N(C)C(=O)C1=NOC2(CCN(C(=O)c3ccncc3)C2)C1` (stereo unspecified), the cytotoxicity at 10 µM is -0.237%.

In the case of `Cc1nc(N2CCOCC2)nc2c1CCN(C(=O)NC1CCCC1)CC2`, the cytotoxicity at 10 µM amounted to 3.41%.

As to `CCn1cc(C(=O)NCc2ccc3c(c2)OCO3)c(C)n1`, the cytotoxicity at 10 µM is 9.9%.

As for `Cc1ccc(Cn2nc(C)c3c(C(=O)O)c(Cl)c(C)nc32)cc1`, the cytotoxicity at 10 µM came to 5.53%.

Take `COCCCNc1cc(C)nn2cnnc12`: the cytotoxicity at 10 µM came to 6%.

Turning to `O=C(c1ccc(-c2ccc(O)nc2)s1)N1CCSCC1`, the cytotoxicity at 10 µM turned out to be 3.96%.

As for `CN1CCN(C(=O)CCn2ncc3ccccc32)CC(C(N)=O)C1` (stereo unspecified), the cytotoxicity at 10 µM came to 4.33%.

Take `Cc1cc2c(=O)n(CC(=O)N3CCn4cccc4C3C(C)C)cnc2s1` (stereo unspecified): the cytotoxicity at 10 µM was determined as 3.77%.

For the compound `COCC(=O)NCc1cnc(C)nc1-c1cn(C)c2ccc(OC)cc12`, the cytotoxicity at 10 µM was 11.9%.

`COCCNc1ncc(-c2cccc(OC)c2)c(-c2nccn2C)n1`: the cytotoxicity at 10 µM was 7.49%.

With `CNc1cnc(CC2COCCN(Cc3cccc(C)n3)C2)cn1` (stereo unspecified), the cytotoxicity at 10 µM worked out at 8%.

For the compound `CNC(=O)C1CN(C(C)C)CCN1c1nc(C)cc(C)n1` (stereo unspecified), the cytotoxicity at 10 µM was -10.4%.

For `c1ccc(CN2CCCC[C@H]3CN(c4ncccn4)C[C@H]32)cc1`, the cytotoxicity at 10 µM was -3.81%.

For `CCOC(=O)CCCc1ccc2c(c1)CC(=O)N2`, the cytotoxicity at 10 µM stood at 1.23%.

For `O=C(Nc1ccc(-c2csnn2)cc1)N1CCN2CCCCC2C1` (stereo unspecified), the cytotoxicity at 10 µM is -7.23%.

Consider `CCS(=O)(=O)Cc1csc(-c2ccc(S(C)(=O)=O)cc2)n1`, for which the cytotoxicity at 10 µM was 8.8%.

For `CCCc1cc(C(=O)NCCCC(=O)N2Cc3ccccc3C2)[nH]n1`, the cytotoxicity at 10 µM is 8.81%.

For the compound `CCc1cc(CNC(=O)N(C2CC2)C(C)c2ccco2)on1` (stereo unspecified), the cytotoxicity at 10 µM is -0.335%.

`O=C(CCSc1ccccc1)NCCn1nc2ccccn2c1=O`: the cytotoxicity at 10 µM was -6.09%.

For `O=C1OCCN1CCS(=O)(=O)c1cccc(Cl)c1`, the cytotoxicity at 10 µM was -0.82%.

On to `CCOc1cccc(COC(=O)c2cscn2)n1`, for which the cytotoxicity at 10 µM was -0.262%.

`Cc1ncc(CN(C)Cn2nc(-c3ccccc3)oc2=O)s1`: the cytotoxicity at 10 µM is -2.81%.

As to `O=S(=O)(NCc1ccc(S(=O)(=O)N2CCCC2)s1)c1cc(Cl)ccc1Cl`, the cytotoxicity at 10 µM is -43.4%.

In the case of `NC(=O)NC(CC(=O)N1CCc2sccc2C1)c1ccccc1F` (stereo unspecified), the cytotoxicity at 10 µM was 3.5%.

On to `Cn1ncc2c1CCCC2NCc1cccnc1` (stereo unspecified), for which the cytotoxicity at 10 µM was 0.999%.

For `O=C(CC1=CCCCC1)NCCc1csc(N2CCCC2)n1`, the cytotoxicity at 10 µM is -7.63%.

In the case of `COC(=O)[C@H](C)NC(=O)c1cc(-c2cccc(Cl)c2)no1`, the cytotoxicity at 10 µM was -7.25%.

As to `CCSc1ccc(C(=O)Nc2c(C)nn(C(C)C)c2C)cn1`, the cytotoxicity at 10 µM was -24.4%.

For `CC(CN1CCN(C)CC1)NC(=O)c1cc(Cl)c2c(c1)OCO2` (stereo unspecified), the cytotoxicity at 10 µM was -14%.

For `CCN(CC)Cc1nc2c(o1)CN(C(=O)c1ccncc1F)C2`, the cytotoxicity at 10 µM is -109%.

For `Cc1cnc(C(=O)N2CCC3(CCCN(c4nncs4)C3)C2)cn1` (stereo unspecified), the cytotoxicity at 10 µM was -103%.

In the case of `CSCC[C@H](N)C(=O)NCc1cc2n(n1)CCCN(C(=O)N(C)C)C2`, the cytotoxicity at 10 µM is 9.8%.

`CCN(CC)C(=O)C1CCCN(c2ncnc3oc(C)nc23)C1` (stereo unspecified): the cytotoxicity at 10 µM came out at 1.61%.

For `Cc1cc(C2CCC2)nc(N(C)CCc2ccccn2)n1`, the cytotoxicity at 10 µM is -3.09%.

As for `CCCSCC(=O)N1CCCC2(CCC(=O)N(CCc3c[nH]cn3)C2)C1` (stereo unspecified), the cytotoxicity at 10 µM was -0.0682%.

For `Cc1nn(C)c2nc(N(Cc3ccccn3)CC3CCCO3)sc12` (stereo unspecified), the cytotoxicity at 10 µM was -1.01%.

In the case of `Cc1n[nH]c(C)c1Sc1ccccc1NC(=O)CN1CCCC1`, the cytotoxicity at 10 µM is -8.7%.

In the case of `COc1cccc(CCC2CCCN(C(=O)C3=NN(C)C(=O)CC3)C2)c1` (stereo unspecified), the cytotoxicity at 10 µM was -2.06%.

As to `CC(=O)c1cc(CC(=O)NCc2c(F)cccc2F)cs1`, the cytotoxicity at 10 µM is -8.51%.

Turning to `CCCN(C)C(=O)c1ccc2c(c1)[nH]c(=O)n2CCOCC`, the cytotoxicity at 10 µM is -30.6%.

Regarding `Cc1ccc(OC2(C(=O)O)CCN(C(=O)c3ccc(F)cc3)CC2)cn1`, the cytotoxicity at 10 µM is -18.1%.

As to `O=C(N[C@@H]1CCNC[C@H]1O)c1ccc(F)c(Cl)c1`, the cytotoxicity at 10 µM is -11.1%.

In the case of `CCN1CCOC(CNCc2ccc(OCc3ccccn3)cc2)C1` (stereo unspecified), the cytotoxicity at 10 µM was -7.83%.

With `O=C(CCc1ccc(-c2ccccc2)[nH]1)N1CCCC(n2ccnc2)C1` (stereo unspecified), the cytotoxicity at 10 µM was -15.7%.

As to `CCCc1n[nH]c(C2CN(C(=O)c3cc(F)ccc3OC)CCO2)n1` (stereo unspecified), the cytotoxicity at 10 µM is -5.58%.

Take `CC(=O)N(Cc1ncc(C(C)C)o1)C1CCN(Cc2nccn2C)C1` (stereo unspecified): the cytotoxicity at 10 µM is -3.81%.

With `Cc1nc(C)n(CC2CCCN(Cc3cccc(C#N)c3)C2)n1` (stereo unspecified), the cytotoxicity at 10 µM is -16%.

`CC(C)c1noc(CCC(=O)NCC2CCOC2)n1` (stereo unspecified): the cytotoxicity at 10 µM is 4.57%.

Turning to `Cc1cnc(CN(C)C2CCN(Cc3ccccc3C#N)C2)o1` (stereo unspecified), the cytotoxicity at 10 µM turned out to be 1.08%.

`COCCc1noc(CN2CCCC2c2c(C)nn(C)c2C)n1` (stereo unspecified): the cytotoxicity at 10 µM is -5.73%.

Turning to `FC(F)(F)Cn1ccnc1CN1CCOC(Cn2cccn2)C1` (stereo unspecified), the cytotoxicity at 10 µM stood at 0.0962%.

For `Cc1nn(C)c(Cl)c1C1CCCN1CC(=O)NCc1ccccn1` (stereo unspecified), the cytotoxicity at 10 µM is -2.07%.

As to `Cc1ccc(-c2ncc(C(=O)NCCNc3ncccn3)s2)c(C)c1`, the cytotoxicity at 10 µM was -9.12%.

As to `Cc1cnn(CC2CN(Cc3nc(-c4ccoc4)no3)CCO2)c1` (stereo unspecified), the cytotoxicity at 10 µM is -9.63%.

As for `CC(C)c1nnc(NC(=O)NCc2ccc(CO)c(F)c2)s1`, the cytotoxicity at 10 µM came to 6.54%.

Turning to `CN(C)C(=O)CO[C@H]1CN(Cc2ccccc2)[C@@H]2CCCO[C@H]12`, the cytotoxicity at 10 µM was -8.1%.

Take `CCCC(=O)N1CCOC2(COCCN(CC(=O)NC)C2)C1` (stereo unspecified): the cytotoxicity at 10 µM is -3.58%.

`COc1cccc(-c2n[nH]cc2CNC2CCN(C3CC3)CC2)c1`: the cytotoxicity at 10 µM is -3.78%.

Consider `Cc1ccc(CN2Cc3c(C(=O)N4CCN(C)CC4)nn(C)c3C2)s1`, for which the cytotoxicity at 10 µM is -6.77%.

For the compound `COCCC(=O)NCC1CCC(C(c2ccccn2)N(C)C)CC1` (stereo unspecified), the cytotoxicity at 10 µM stood at 11.5%.

Values taken from ChEMBL document CHEMBL4513216, “Probing the Open Global Health Chemical Diversity Library for Multistage-Active Starting Points for Next-Generation Antimalarials” (ACS Infect Dis, 2020).
